This is an account of results in ChEMBL document CHEMBL1153113, “Discovery of potent, selective, and orally bioavailable PDE5 inhibitor: Methyl-4-(3-chloro-4-methoxybenzylamino)-8-(2-hydroxyethyl)-7-methoxyquinazolin-6-ylmethylcarbamate (CKD 533)” (Bioorg Med Chem Lett, 2010).

SMILES strings stand for the structures. Active and inactive are the calls of the source.

The target of data set [1] is Dual 3',5'-cyclic-AMP and -GMP phosphodiesterase 11A (Homo sapiens, UniProt Q9HCR9). The data set is described as follows: Inhibition of human recombinant PDE11.
For data set [2], the target named is T1, Rod cGMP-specific 3',5'-cyclic phosphodiesterase subunit alpha (Bos taurus, UniProt P11541).
T1 sequence (P11541 whole entry): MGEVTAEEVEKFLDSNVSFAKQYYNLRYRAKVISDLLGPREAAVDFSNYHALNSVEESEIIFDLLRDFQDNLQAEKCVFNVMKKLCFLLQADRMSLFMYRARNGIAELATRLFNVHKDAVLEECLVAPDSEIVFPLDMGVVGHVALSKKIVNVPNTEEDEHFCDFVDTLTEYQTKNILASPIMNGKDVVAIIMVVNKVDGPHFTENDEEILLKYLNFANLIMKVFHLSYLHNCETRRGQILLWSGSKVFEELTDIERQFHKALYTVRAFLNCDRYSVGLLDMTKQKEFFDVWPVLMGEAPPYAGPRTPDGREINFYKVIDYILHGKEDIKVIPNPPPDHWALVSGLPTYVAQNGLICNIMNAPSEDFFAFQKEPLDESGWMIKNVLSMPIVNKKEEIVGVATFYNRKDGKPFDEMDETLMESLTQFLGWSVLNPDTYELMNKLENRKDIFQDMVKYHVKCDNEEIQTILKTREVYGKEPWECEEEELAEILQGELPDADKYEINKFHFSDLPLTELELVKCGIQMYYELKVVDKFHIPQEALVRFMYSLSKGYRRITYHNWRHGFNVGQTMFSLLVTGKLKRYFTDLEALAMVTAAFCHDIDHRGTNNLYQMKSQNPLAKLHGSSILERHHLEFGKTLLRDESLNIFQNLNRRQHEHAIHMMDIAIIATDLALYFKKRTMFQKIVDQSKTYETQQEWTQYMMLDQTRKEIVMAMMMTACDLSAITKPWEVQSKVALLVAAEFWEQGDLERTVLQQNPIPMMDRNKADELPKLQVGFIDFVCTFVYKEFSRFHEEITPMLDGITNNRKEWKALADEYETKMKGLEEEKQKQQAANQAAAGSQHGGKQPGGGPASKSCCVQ
The data set is described as follows: Inhibition of bovine retina PDE6.

In data set [3] the target is cGMP-specific 3',5'-cyclic phosphodiesterase (Bos taurus, UniProt Q28156). The data set is described as follows: Inhibition of bovine platelet PDE5.
A short description of data set [4]: Metabolic stability in human liver microsomes assessed as compound remaining after 1 hr. It counts as ADME, Microsome. To be noted: read-out: Stability. The gist of the method: (§1)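 Liver microsomes (human, rat or rabbit) incubated with compound (5) in pH 7.4 phosphate buffer with an NADPH-regenerating system (2.5 mM MgCl2, 2.5 mM glucose-6-phosphate, 1 mM NADP, 1 U/ml G6P dehydrogenase) at 37 °C for 1 h. Human microsomes at 1.25 mg/ml. Read-out was % parent remaining; metabolites analysed by LC/MS.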

A short description of data set [5]: Metabolic stability in rat liver microsomes assessed as compound remaining after 1 hr. The data set is classed as ADME, Microsome. The settings on record: read-out: Stability. A digest of the protocol:
as §1

A short description of data set [6]: Permeability across human Caco-2 cells. The settings on record: read-out: permeability. The data set is classed as ADME, cell-based. (In general: Caco-2 cells form a polarised layer with tight junctions and transporters.)
Data set [7] is described as follows: Metabolic stability in rabbit liver microsomes assessed as compound remaining after 1 hr. To be noted: read-out: Stability. The data set is classed as ADME, Oryctolagus cuniculus, Microsome. A digest of the protocol:
as §1
In general terms: Liver microsomes are vesicles of endoplasmic reticulum, rich in cytochrome P450 enzymes.

For data set [8], the system named is Oryctolagus cuniculus. The data set is described as follows: Inhibition of erectile dysfunction in New Zealand white rabbit assessed as induction of SNP-potentiated penile erection at 3 mg/kg, po after 2 hrs. The data set is classed as functional, organism-based. The arrangement: dose 3 mg/kg. The gist of the method:
(§2)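 Conscious New Zealand white rabbits, 3–4 kg, n = 4. Compound given orally, dissolved in distilled water. SNP (0.1 mg/kg in saline) injected 2 h later. Penile length (covered plus mucosa area) measured in cm with sliding calipers over a total of 2 h after dosing.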

Data set [9] deals with hERG (KCNH2) (Homo sapiens, UniProt Q12809). Description: Inhibition of human ERG at 10 uM.
The nature of data set [10]: Aqueous solubility of the compound. It counts as physicochemical. To be noted: aqueous medium.
Data set [11] can be described thus: Inhibition of bovine platelet PDE3. The arrangement: species or system Bos taurus. A digest of the protocol: (§3)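 Enzyme sources: PDE1 from bovine heart, PDE2 from bovine heart, PDE3 from bovine platelet, PDE4 human recombinant, PDE6 from bovine retina, PDE11 human recombinant. IC50 values are the mean of more than 2 determinations.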
Data set [12] can be described thus: Inhibition of bovine heart PDE2. The arrangement: species or system Bos taurus. A digest of the protocol:
as §3

Data set [13] has as its target Phosphodiesterase 4 (Homo sapiens, UniProt P27815+Q08499+Q07343+Q08493). Description: Inhibition of human recombinant PDE4. The data set is classed as protein assay. The gist of the method: as §3
Data set [14] in a line: Inhibition of bovine heart PDE1. The arrangement: species or system Bos taurus. A digest of the protocol:
as §3

Data set [15] is described as follows: Cytotoxicity against mouse L5178Y cells. The data set is classed as cell-based.
For data set [16], the system named is Oryctolagus cuniculus. Description: Inhibition of erectile dysfunction in New Zealand white rabbit assessed as induction of SNP-potentiated penile erection at 0.3 mg/kg, po after 2 hrs. The data set is classed as functional, organism-based. The arrangement: dose 0.3 mg/kg. The gist of the method: as §2
The subject of data set [17] is Liver microsomes. The data set is described as follows: Metabolic stability in human liver microsomes. It counts as ADME, Microsome. A digest of the protocol: as §1
Data set [18] can be described thus: Tmax in rat at 10 mg/kg, po. The arrangement: dose 10 mg/kg, route oral. To be noted: in vivo. It counts as ADME, organism-based. The gist of the method: (§4)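 Oral dosing at 10 mg/kg in 0.5% Tween 80, given as the HCl salt, with n = 4 animals per species. Plasma PK parameters were determined: Tmax, Cmax, half-life and AUClast.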
Data set [19] is described as follows: Tmax in rabbit at 10 mg/kg, po. It counts as ADME, organism-based, Oryctolagus cuniculus. The arrangement: dose 10 mg/kg, route oral. The settings on record: in vivo. A digest of the protocol: as §4
Data set [20] in a line: AUClast in rat at 10 mg/kg, po. To be noted: plasma. The arrangement: time 0 - last, dose 10 mg/kg, route oral. The data set is classed as ADME, organism-based. A digest of the protocol:
as §4

The nature of data set [21]: Cmax in rat at 10 mg/kg, po. The data set is classed as ADME, organism-based. The arrangement: dose 10 mg/kg, route oral. The settings on record: in vivo. The gist of the method:
as §4

Data set [22] in a line: Half life in rat at 10 mg/kg, po. The data set is classed as ADME, organism-based. The arrangement: dose 10 mg/kg, route oral. The settings on record: in vivo. A digest of the protocol:
as §4

A short description of data set [23]: Cmax in rabbit at 10 mg/kg, po. The arrangement: dose 10 mg/kg, route oral. To be noted: in vivo. The data set is classed as ADME, organism-based, Oryctolagus cuniculus. The gist of the method: as §4
A short description of data set [24]: AUClast in rabbit at 10 mg/kg, po. It counts as ADME, organism-based, Oryctolagus cuniculus. The arrangement: time 0 - last, dose 10 mg/kg, route oral. To be noted: plasma. A digest of the protocol: as §4
The nature of data set [25]: Half life in rabbit at 10 mg/kg, po. The data set is classed as ADME, organism-based, Oryctolagus cuniculus. The arrangement: dose 10 mg/kg, route oral. The settings on record: in vivo. The gist of the method: as §4

Dual 3',5'-cyclic-AMP and -GMP phosphodiesterase 11A, sequence (Q9HCR9 whole entry): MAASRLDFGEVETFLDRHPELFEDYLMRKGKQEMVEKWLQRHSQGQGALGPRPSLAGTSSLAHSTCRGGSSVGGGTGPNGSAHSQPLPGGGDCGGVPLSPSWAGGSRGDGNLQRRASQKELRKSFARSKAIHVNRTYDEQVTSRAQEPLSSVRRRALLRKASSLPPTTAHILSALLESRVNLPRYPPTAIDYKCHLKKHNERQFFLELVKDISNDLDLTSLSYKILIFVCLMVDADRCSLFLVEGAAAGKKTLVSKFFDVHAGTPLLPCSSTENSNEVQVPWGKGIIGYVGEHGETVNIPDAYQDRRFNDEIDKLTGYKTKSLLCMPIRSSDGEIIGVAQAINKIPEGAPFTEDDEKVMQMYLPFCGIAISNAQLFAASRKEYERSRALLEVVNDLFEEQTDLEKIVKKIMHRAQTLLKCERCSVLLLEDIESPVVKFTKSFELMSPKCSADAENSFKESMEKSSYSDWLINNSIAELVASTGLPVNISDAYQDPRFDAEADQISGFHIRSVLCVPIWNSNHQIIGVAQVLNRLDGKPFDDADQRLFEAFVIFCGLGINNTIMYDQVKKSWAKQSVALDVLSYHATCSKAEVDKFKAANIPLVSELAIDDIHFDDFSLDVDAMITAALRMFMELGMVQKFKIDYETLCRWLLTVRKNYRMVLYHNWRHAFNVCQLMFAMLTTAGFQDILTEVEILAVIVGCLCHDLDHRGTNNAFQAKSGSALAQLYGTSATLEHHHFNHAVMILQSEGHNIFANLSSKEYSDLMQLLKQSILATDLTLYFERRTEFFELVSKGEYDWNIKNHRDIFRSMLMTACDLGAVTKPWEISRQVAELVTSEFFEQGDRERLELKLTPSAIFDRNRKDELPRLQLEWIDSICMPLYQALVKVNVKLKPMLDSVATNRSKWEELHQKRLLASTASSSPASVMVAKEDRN
hERG (KCNH2), sequence (Q12809 whole entry): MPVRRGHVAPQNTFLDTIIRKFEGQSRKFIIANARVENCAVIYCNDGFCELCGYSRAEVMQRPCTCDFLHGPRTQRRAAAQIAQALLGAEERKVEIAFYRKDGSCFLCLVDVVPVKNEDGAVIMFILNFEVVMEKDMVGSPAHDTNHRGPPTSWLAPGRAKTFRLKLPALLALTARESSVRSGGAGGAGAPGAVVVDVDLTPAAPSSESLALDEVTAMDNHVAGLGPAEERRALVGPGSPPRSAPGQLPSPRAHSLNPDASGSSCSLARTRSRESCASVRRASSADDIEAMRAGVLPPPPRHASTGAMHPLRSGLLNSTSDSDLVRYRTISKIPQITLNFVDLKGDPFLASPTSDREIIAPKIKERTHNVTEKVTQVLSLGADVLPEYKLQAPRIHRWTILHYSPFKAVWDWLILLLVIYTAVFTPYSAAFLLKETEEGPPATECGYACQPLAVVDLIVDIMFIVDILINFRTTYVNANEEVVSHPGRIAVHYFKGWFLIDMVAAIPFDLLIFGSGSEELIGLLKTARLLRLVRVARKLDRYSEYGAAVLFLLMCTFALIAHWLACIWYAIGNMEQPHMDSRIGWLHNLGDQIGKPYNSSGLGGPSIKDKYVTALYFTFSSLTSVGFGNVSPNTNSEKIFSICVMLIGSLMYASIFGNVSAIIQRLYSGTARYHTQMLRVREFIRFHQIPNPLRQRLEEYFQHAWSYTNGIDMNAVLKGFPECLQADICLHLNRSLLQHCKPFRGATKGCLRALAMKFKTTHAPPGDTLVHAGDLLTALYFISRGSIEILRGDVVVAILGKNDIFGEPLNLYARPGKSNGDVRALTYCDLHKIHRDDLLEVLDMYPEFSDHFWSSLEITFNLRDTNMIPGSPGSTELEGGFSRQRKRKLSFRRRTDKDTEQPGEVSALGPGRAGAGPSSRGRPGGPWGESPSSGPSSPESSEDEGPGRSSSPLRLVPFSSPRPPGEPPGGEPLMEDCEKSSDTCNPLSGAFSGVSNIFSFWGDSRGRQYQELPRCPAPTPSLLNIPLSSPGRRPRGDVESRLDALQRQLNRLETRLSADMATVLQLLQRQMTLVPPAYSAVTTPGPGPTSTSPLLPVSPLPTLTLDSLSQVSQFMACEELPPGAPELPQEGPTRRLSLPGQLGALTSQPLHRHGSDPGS

Consider `COC(=O)Nc1cc2c(NCc3ccc(OC)c(Cl)c3)ncnc2c(CCO)c1OC`, for which the IC50 in data set [1] turned out to be 5700 nM; in data set [2], 710 nM; in [3], 3 nM. Besides, the remaining at 1 h in [4] worked out at 72%.
As for `COc1ccc(CNc2ncnc3c(CCO)c(OC)c(N(C)C(=O)C4CC4)cc23)cc1Cl`, the figures for the IC50 in data set [2] and in data set [3] were 340 nM and 1 nM, respectively. Besides, the remaining at 1 h in data set [4] worked out at 25%.
Take `CCOC(=O)Nc1cc2c(NCc3ccc(OC)c(Cl)c3)ncnc2c(CCO)c1OC`: the values for the IC50 in data set [1], in data set [2] and in [3] were 5000 nM, 600 nM and 17 nM, respectively.
Regarding `CCC(=O)N(C)c1cc2c(NCc3ccc(OC)c(Cl)c3)ncnc2c(CCO)c1OC`, the figures for the remaining at 1 h in data set [5], in data set [7] and in data set [4] were over 90%, over 90% and 16%, respectively. Also, the Papp in data set [6] came out at 17 ×10⁻⁶ cm/s. Moreover, the inhibition entry in [8] was “Active”. Also, the half-maximal inhibitory concentration (IC50) in data set [1] was 5200 nM; in data set [2], 320 nM; in [3] it was 1 nM.
On to `COC(=O)N(C)c1cc2c(NCc3ccc(OC)c(Cl)c3)ncnc2c(CCO)c1OC` [listing 1 of 2 here], for which, in data set [6], the Papp amounted to 35 ×10⁻⁶ cm/s. The IC50 in data set [1] was determined as 12000 nM; in data set [11], 43000 nM; in [2], 140 nM; in data set [12] it was 32000 nM; in data set [13] it was 84000 nM; in data set [14], 12000 nM. The same compound had an IC50 in [3] of 0.6 nM. In addition, the inhibition at 10 µM in data set [9] is under 20%. Further, the solubility in [10] is over 2000 µg/mL. This compound also gave a half-maximal cytotoxic concentration (CC50) in [15] of 85000 nM. For the same compound, the remaining at 1 h in data set [4] worked out at 85%.
As for `COC(=O)N(C)c1cc2c(NCc3ccc(OC)c(Cl)c3)ncnc2c(CCO)c1OC` [listing 2 of 2 here], the inhibition result in [16] was “Active”.
In the case of `COc1ccc(CNc2ncnc3c(CCO)c(OC)c(N(C)C(=O)C(C)C)cc23)cc1Cl`, the results for the IC50 in data set [2] and in [3] were 1100 nM and 3 nM, respectively. Also, the remaining at 1 h in data set [4] was 4.8%.
Take `CN1CC(=O)N2[C@H](c3ccc4c(c3)OCO4)c3[nH]c4ccccc4c3C[C@@H]2C1=O`: the inhibition result in data set [8] was “Active”. In [2], this compound registered an IC50 of 3000 nM.
With `COc1ccc(CNc2ncnc3c(CCO)c(OC)c(NS(C)(=O)=O)cc23)cc1Cl`, in data set [17], the Stability result is given as “Unstable”. For the same compound, the IC50 in [3] was 11 nM.
Take `COc1ccc(CNc2ncnc3c(CCO)c(OC)c(NS(=O)(=O)N(C)C)cc23)cc1Cl`: the figures for the IC50 in data set [2] and in [3] were 7950 nM and 12 nM, respectively. Moreover, the Stability result in [17] is “Unstable”.
Turning to `COC(=O)N(C)c1cc2c(NCc3ccc(OC)c(Cl)c3)ncnc2c(CCO)c1OC.Cl`, the results for the Tmax in data set [18] and in data set [19] were 0.2 h and 2.4 h, respectively. In addition, the AUC(0-t) came out at 540 ng·h/mL in data set [20] and 2760 ng·h/mL in [24]. The Cmax in [21] is 420 ng/mL; in data set [23], 870 ng/mL. Further, the half-life is 2.25 h in data set [22] and 4.2 h in [25].
Take `CCC(=O)Nc1cc2c(NCc3ccc(OC)c(Cl)c3)ncnc2c(CCO)c1OC`: the remaining at 1 h in data set [5] was found to be 96%; in data set [7] it was 85%; in data set [4], 3%.
Take `CCC(=O)N(CC)c1cc2c(NCc3ccc(OC)c(Cl)c3)ncnc2c(CCO)c1OC`: the concentration for half-maximal inhibition (IC50) in data set [3] turned out to be 1 nM. Moreover, the remaining at 1 h in [4] came to 5.5%.

One may read the IC50 as the concentration that gives 50% inhibition. The term inhibition denotes the change of the read-out against control, counted positive when it falls. A word on the solubility: it is how much of the substance goes into solution per volume. A higher solubility goes with a readily soluble substance. Broadly, the CC50 is the concentration at which the toxic effect on the cells reaches its halfway point. High values mean lower toxicity to the cells, low ones greater toxicity to the cells. For orientation: Tmax means the time from dosing to the highest level. The AUC(0-t) is exposure summed from dosing to a finite time, without extrapolation to infinity. By Cmax is commonly meant the peak of the concentration-time curve. For orientation: half-life means the time needed for the level to fall by half in the phase considered. Lower therefore signals fast loss.
